Assays:
[1] = biological target: Adenosine receptor A2a (Rattus norvegicus) (UniProt P30543); assay: Displacement of [3H]MSX2 from Adenosine receptor A2a in rat brain striatal membranes at 10 uM; format: cell membranes; conditions: Membrane
In short: (§1)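 Native rat receptors: A1 in brain cortical membranes with [3H]CCPA, A2A in brain striatal membranes, from frozen unstripped rat brains. Compounds were first screened at a single high concentration in three independent experiments. Active compounds then had full inhibition curves over at least 3 orders of magnitude of concentration.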

[2] = biological target: T1, Adenosine receptor A3 (Homo sapiens) (UniProt P0DMS8); assay: Displacement of [3H]PSB11 from recombinant human adenosine receptor A3 expressed in CHO cell membranes at 1 uM
T1 sequence (whole entry): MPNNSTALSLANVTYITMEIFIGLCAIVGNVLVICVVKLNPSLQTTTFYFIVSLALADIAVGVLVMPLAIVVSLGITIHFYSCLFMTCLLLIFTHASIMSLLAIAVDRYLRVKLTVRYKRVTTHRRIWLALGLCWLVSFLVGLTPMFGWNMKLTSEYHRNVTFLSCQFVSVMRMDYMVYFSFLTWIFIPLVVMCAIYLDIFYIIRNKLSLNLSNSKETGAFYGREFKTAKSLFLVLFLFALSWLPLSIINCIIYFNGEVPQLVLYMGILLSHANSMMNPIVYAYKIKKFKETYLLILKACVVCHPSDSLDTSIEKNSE
In short: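 Membranes came from CHO cells expressing recombinant receptors (human A1, A2A, A2B, A3; rat A2B, A3). Radioligands were [3H]CCPA for A1 and [3H]PSB-11 or [3H]NECA for A3. A single high concentration was screened first, in three experiments for A1/A2A and two for A2B/A3. Full inhibition curves spanning at least 3 log units were run for potent compounds.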

Adenosine receptor A3 = biological target: T2, Adenosine receptor A3 (Homo sapiens, UniProt P0DMS8); assay: Displacement of [3H]PSB-11 from recombinant human adenosine receptor A3 expressed in CHO cell membranes
T2 sequence (P0DMS8 whole entry): T1 sequence (whole entry)

Adenosine receptor A2a = Adenosine receptor A2a (Rattus norvegicus, UniProt P30543); assay: Displacement of [3H]MSX2 from adenosine receptor A2a in rat brain striatal membranes; format: cell membranes, Membrane; in short: as §1
Adenosine receptor A2a, sequence (P30543 whole entry): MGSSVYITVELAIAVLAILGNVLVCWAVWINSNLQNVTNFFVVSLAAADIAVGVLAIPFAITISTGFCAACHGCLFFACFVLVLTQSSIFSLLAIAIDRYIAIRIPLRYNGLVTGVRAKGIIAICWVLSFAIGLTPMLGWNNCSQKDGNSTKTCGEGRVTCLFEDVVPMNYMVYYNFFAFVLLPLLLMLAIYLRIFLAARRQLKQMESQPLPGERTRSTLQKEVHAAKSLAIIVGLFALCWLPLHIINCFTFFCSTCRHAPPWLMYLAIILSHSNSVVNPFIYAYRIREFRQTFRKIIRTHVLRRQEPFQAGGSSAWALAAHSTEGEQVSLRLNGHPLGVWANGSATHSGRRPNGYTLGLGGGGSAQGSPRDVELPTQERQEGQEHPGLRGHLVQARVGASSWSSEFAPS

Adenosine receptor A1 = biological target: T3, Adenosine receptor A1 (Rattus norvegicus, UniProt P25099); assay: Displacement of [3H]CCPA from adenosine receptor A1 in rat brain cortical membranes; format: cell membranes
T3 sequence (P25099 whole entry): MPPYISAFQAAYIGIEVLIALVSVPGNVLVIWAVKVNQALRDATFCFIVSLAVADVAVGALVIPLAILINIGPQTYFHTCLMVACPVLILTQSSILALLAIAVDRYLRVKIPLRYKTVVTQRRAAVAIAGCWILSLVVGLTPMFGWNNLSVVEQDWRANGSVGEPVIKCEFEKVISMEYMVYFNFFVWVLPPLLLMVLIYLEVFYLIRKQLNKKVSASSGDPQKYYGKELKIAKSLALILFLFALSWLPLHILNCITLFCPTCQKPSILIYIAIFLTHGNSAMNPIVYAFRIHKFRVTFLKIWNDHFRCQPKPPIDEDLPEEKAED
In short: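 Native rat receptors: A1 in brain cortical membranes with [3H]CCPA, A2A in brain striatal membranes, from frozen unstripped rat brains. Compounds were first screened at a single high concentration in three independent experiments.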

[3] = biological target: T4, Adenosine receptor A1 (Rattus norvegicus) (UniProt P25099); assay: Displacement of [3H]CCPA from adenosine receptor A1 in rat brain cortical membranes at 10 uM; format: cell membranes; conditions: 1 uM, in the assay text read “at 1 uM” for “at 10 uM”; in short: as §1
T4 sequence (whole entry): T3 sequence (P25099 whole entry)

Adenosine receptor A2b = biological target: T5, Adenosine receptor A2b (Homo sapiens, UniProt P29275); assay: Displacement of [3H]PSB-603 from recombinant human adenosine receptor A2b expressed in CHO cell membranes
T5 sequence (P29275 whole entry): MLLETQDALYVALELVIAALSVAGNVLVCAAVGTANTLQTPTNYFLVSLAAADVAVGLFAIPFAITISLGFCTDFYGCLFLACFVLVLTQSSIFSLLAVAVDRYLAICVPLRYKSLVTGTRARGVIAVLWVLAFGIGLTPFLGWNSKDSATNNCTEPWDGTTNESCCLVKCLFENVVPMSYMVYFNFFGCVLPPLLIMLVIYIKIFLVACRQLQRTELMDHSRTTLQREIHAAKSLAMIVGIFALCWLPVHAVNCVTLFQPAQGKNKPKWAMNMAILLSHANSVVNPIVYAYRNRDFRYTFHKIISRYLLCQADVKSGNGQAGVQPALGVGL
In short: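 Membranes came from CHO cells expressing recombinant receptors (human A1, A2A, A2B, A3; rat A2B, A3). Radioligands were [3H]CCPA for A1 and [3H]PSB-11 or [3H]NECA for A3. A single high concentration was screened first, in three experiments for A1/A2A and two for A2B/A3.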

Adenosine receptor A2a (Rattus norvegicus), sequence (P30543 whole entry): as the sequence (P30543 whole entry) above

inhibition [1]: 35%
inhibition [2]: 3%
Ki (Adenosine receptor A3): > 1000 nM
Ki (Adenosine receptor A2a): > 10000 nM
Ki (Adenosine receptor A1): > 1000 nM
inhibition [3]: 4%
Ki (Adenosine receptor A2b): > 1000 nM
SMILES: Cn1c(=O)c2c(nc3n2CCN(CCc2ccc(O)cc2)C3)n(C)c1=O

Source: ChEMBL document CHEMBL3826885, “Similarities and differences in affinity and binding modes of tricyclic pyrimido- and pyrazinoxanthines at human and rat adenosine receptors” (Bioorg Med Chem, 2016)
